# Compound activity (PubChem)
# MrgX1 ag: agonists of human MrgX1 receptor, primary screen, HEK293 cells, Fluo-4 calcium flux | Mas-related G-protein coupled receptor member X1 (Homo sapiens), Q96LB2 | Fluo-4 calcium fluorescence, agonist mode; hits give high values | B-score at 10 µM | 0.44% of 310,000 active;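 active means calcium response B-score plate-corrected fluorescence ratio at least 3 library SD, with starting fluorescence B-score inside 5 SD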
# Target sequence (Q96LB2 whole entry, looked up): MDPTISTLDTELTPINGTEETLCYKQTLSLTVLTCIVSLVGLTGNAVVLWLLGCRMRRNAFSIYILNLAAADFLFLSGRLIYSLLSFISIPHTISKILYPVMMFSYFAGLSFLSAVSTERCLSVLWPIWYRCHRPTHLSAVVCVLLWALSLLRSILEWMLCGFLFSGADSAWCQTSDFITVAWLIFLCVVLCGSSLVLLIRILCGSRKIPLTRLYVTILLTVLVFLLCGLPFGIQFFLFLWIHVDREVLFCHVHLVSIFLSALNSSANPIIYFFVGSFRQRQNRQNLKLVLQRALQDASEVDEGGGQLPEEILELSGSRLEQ
#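 System: HEK293 cells stably expressing human MrgX1 receptor; Dosing: test compound in the initial addition of three; Schedule: overnight plating, then 30 min 37 °C plus 30 min room-temperature dye loading; Detection: kinetic calcium dye fluorescence, Fluo-4 NW; Controls: per-plate positive and negative controls for Z′ factor.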
# MrgX1 antagonist: antagonists of human MrgX1 receptor, primary screen, HEK293 cells, Fluo-4 calcium flux. Mas-related G-protein coupled receptor member X1 (Homo sapiens), Q96LB2. BAM8-22 antagonism; hits give low values. B-score at 10 µM. 1.3% of 310,000 active. AID 588676, 2011;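 active means calcium-response B-score plate-corrected more than 3 library SD below zero, starting fluorescence within 5 deviations, no agonist response on first addition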;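 further: peak minus trough fluorescence over baseline after final BAM8-22 challenge near maximal dose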
# RGS4 block: RGS4 inhibitors, primary screen, cell-based, HEK293 M3R inducible RGS4, calcium flux; Regulator of G-protein signaling 4 (Homo sapiens), P49798; Fluo-4 calcium flux; hits give high values; triggered by carbachol at its EC20; B-score at 10 µM; 0.45% of 310,000 active;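 active means B-score, a plate-corrected calcium signal, over three deviations above library mean, with baseline fluorescence within five deviations of library mean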;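 further: RGS4 expression induced by doxycycline in cells with stable M3 receptor; B-score is computed from the integrated fluorescence ratio over baseline after carbachol; higher B-score means a larger calcium signal and so more RGS4 inhibition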
# Target sequence (P49798 whole entry, looked up): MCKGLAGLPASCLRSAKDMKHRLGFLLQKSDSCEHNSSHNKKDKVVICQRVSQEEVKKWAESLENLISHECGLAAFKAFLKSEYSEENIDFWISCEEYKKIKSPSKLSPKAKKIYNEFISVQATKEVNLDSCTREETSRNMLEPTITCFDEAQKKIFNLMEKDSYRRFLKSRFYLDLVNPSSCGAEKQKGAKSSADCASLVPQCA
# RGS4 pot: RGS4 potentiators or activators, primary screen, cell-based, HEK293 M3R inducible RGS4, calcium flux; carbachol calcium flux Fluo4; hits give low values; B-score at 10 µM; 0.92% of 310,000 active; AID 463111, 2010;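 active means B-score of the integrated calcium signal more than 4 SD below the library mean, with starting fluorescence not abnormally high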;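 further: negative B-score means reduced calcium response which marks RGS4 activation or potentiation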
#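 Detection: kinetic calcium fluorescence imaging with Fluo4-AM dye, 2 µM / Material: HEK293 cells with stable M3R and inducible RGS4 / Schedule: recording 10 s baseline at 1 Hz, 100 s post-agonist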
# MrgX1 allo act: positive allosteric modulators of MrgX1, primary screen, HEK293 cells, Fluo-4 calcium flux; Mas-related G-protein coupled receptor member X1 (Homo sapiens), Q96LB2; FDSS; hits give high values; B-score at 10 µM; 0.63% of 310,000 active; AID 588675, 2011;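 active means plate-corrected calcium response at least 3 library SD above typical, normal starting fluorescence, not activating the receptor alone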;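 further: compound read alongside a low EC10 to EC30 dose of BAM8-22 agonist; peak minus trough fluorescence over baseline measured at the second addition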
# An asterisk follows results filed as active; i = inactive; nt = no result shown; ! = a repeat was not active. Sampled rows, rich in hits. Any-hit rate of the full collection: about 3.5%.
SMILES,MrgX1 ag,MrgX1 antagonist,RGS4 block,RGS4 pot,MrgX1 allo act
CCNS(=O)(=O)c1ccc(CCC(=O)N2CCC(C)CC2)cc1,i,i,i,i,i
O=C1CCCC(O)=C1N=Nc1ccc2c(c1)OCO2,i,-5*,i,i,i
Cc1nc2nc(C)c(NS(=O)(=O)c3cccs3)c(=O)n2[nH]1,i,i,i,i,i
O=[N+]([O-])c1c(NCc2ccccc2)cc(N2CCc3ccccc3C2)c2nonc12,i,-6*,i,i,i
Cc1ccc(C(=O)NNc2cc(=O)n(C)c(=O)n2C)cc1C,i,-5.1*,i,i,i
Clc1ccc(-n2nnnc2-c2cnc(-c3ccncc3)nc2-c2cccs2)cc1,i,i,i,i,i
CCS(=O)(=O)C1=NSC2=NC(=O)/C(=C\c3ccc(OC(=O)c4ccco4)c(OC)c3)C(=N)N21,i,i,i,i,28*
Cc1ccc(O)c(Sc2cc(C)ccc2O)c1,29*,i,i,i,i
O=C(CSC1=NCCS1)c1ccc(Cl)cc1,i,i,i,i,i
Cc1ccc(-c2csc(NC(=O)c3ccc(Br)cc3)c2C(=O)O)cc1,31*,i,i,i,i
Cc1cc(C)n(-c2ccc(NC(=O)C3CCN(Cc4ccccn4)CC3)cc2)n1,i,i,i,i,i
Cc1ccc(N=Cc2cc(Cl)cc(Cl)c2O)nc1,i,i,i,i,7.6*
COc1cccc(CCNC(=O)c2cc(COc3c(F)cccc3F)on2)c1,i,i,i,i,i
Cc1cc(C)nc(SCC(N)=O)n1,i,i,i,i,i
COc1ccc(-c2cc(C(=O)N(C)CCc3ccc(OC)c(OC)c3)c3ccccc3n2)cc1,i,i,i,i,i
COc1cc2c(cc1OC)C(C(=O)Nc1cc(OC)c(OC)c(OC)c1)C(c1cccnc1)N(C)C2=O (configuration not stated),i,i,i,i,i
Cc1cc(=O)[nH]c(SCC(=O)N2CCN(S(=O)(=O)c3ccccc3)C2)n1,i,i,i,i,i
N#CC1=C(N)SC(N)=C(C#N)C1c1cccc(O)c1,39*,i,i,i,i
CSc1ccc(Cl)c(C(=O)NCCOc2cc(C)ccc2C(C)C)c1,i,i,i,-7.2*,i
O=C(CN1C(=O)NC2(CCCC2)C1=O)Nc1cccc(Cl)c1,i,i,i,i,i
CC(OC(=O)/C(C#N)=C/c1ccc(N(C)C)cc1)C(=O)N(C)c1ccccc1 (configuration not stated),i,i,i,-7.2*,i
COc1cccc(NC(=O)c2cc3cccc(OC)c3o/c2=N\O)c1,i,i,6.1*,i,i
CCN(CC)c1ccc(/C=C(/C#N)C(=O)NC(C)C)o1,i,i,i,i,i
C=C(C)COc1ccc(-c2ncnc(C(F)(F)F)c2-c2ccc(OC)cc2)c(O)c1,i,i,i,-7.1*,i
COc1ccc(/C=C2\SC(=S)N(CC3CCCO3)C2=O)cc1 (configuration not stated),i,i,i,i,i
SMILES,MrgX1 ag,MrgX1 antagonist,RGS4 block,RGS4 pot,MrgX1 allo act
COc1cc(/C=C2/C(=O)ON=C2C)cc(Cl)c1O,40*,i,i,i,i
O=C(NNC(=S)NC(=O)c1ccccc1)c1ccc([N+](=O)[O-])cc1,77*,i,i,i,i
COc1ccc(-n2nc3c(N4CCC(C(=O)N5CCC(C)CC5)CC4)nnc(C)c3c2C)cc1,i,i,i,-7*,i
CC1CCN(Cc2cc(=O)oc3cc4c(cc23)CCCC4)CC1,i,i,i,i,8.5*
Cc1onc(-c2c(F)cccc2Cl)c1C(=O)NC(=S)Nc1c(C)n(C)n(-c2ccccc2)c1=O,i,i,i,-9.9*,i
C#CCOCCOCCOCCNc1nc(N2CCN(C(=O)CCCCCCCCCCNC(=O)[C@@H](CCC(=O)O)n3cc(CCCCCN)nn3)CC2)nc(N2CCN(C(=O)CCCCCCCCCCNC(=O)[C@H](CCCCN)n3cc(C[C@@H](C)CC)nn3)CC2)n1,70*,i,nt,nt,i
Cc1cccc(N/C=C(\[N+](=O)[O-])S(=O)(=O)c2ccccc2)c1C,i,i,i,i,i
COc1ccc(C(=O)NC(=S)NNC(=O)Cc2cccs2)cc1,55*,i,i,i,i
COc1ccc(C(=O)NC2CCCc3ccccc32)c(OC)c1OC (configuration not stated),i,i,i,i,i
Cc1cc(Cn2nc(C(=O)NCc3cccs3)cc2-c2ccccc2)on1,i,i,nt,nt,i
O=C(/C=C/c1ccco1)NCC(=O)N/N=C/c1ccc([N+](=O)[O-])cc1,i,i,i,i,i
O=C(NCc1ccccc1)c1sc(=S)n2c1[nH]c(=O)c1ccccc12,51*,i,i,i,i
COc1ccccc1NS(=O)(=O)c1cc(C(=O)NCC(c2ccco2)N2CCCCC2)ccc1C (configuration not stated),i,-5.4*,i,i,i
CCOC(=O)C1CCCN(C(=O)c2ccc(-c3ccc([N+](=O)[O-])cc3)o2)C1 (configuration not stated),i,i,i,-9*,i
O=C(COc1ccc(Cl)cc1Cl)Nc1ccccc1F,i,i,i,-7.2*,i
CCCN(CC1CC1)C(=O)COC(=O)c1ccc(CNS(=O)(=O)c2ccc(F)c(Cl)c2)cc1,i,-4.9*,i,i,i
CN1CCN(C2=Nc3cc(Cl)ccc3Nc3ccccc32)CC1,i,i,i,-7.5*,i
CC(C)CC(=O)c1c[nH]c(C(=O)NCc2ccc(F)cc2)c1,i,i,i,i,i
